# Test results: ChEMBL document CHEMBL2331277, “Design, synthesis and pharmacological evaluation of omeprazole-like agents with anti-inflammatory activity” (2013)
# Columns and labels:
# Rattus norvegicus [1] = assay: Antiulcerogenic activity in pylorus ligation-induced gastric ulcer Sprague-Dawley rat model assessed as pH of gastric juice at 3.6 mg/kg, po for 3 days (Rvb =2.60 +/-0.55 ); format: functional
# Rattus norvegicus [2] = assay: Antiulcerogenic activity in pylorus ligation-induced gastric ulcer Sprague-Dawley rat model assessed as volume of gastric juice at 3.6 mg/kg, po for 3 days (Rvb =5.96 +/-0.80 ml ); format: functional
# Rattus norvegicus [3] = assay: Antiulcerogenic activity in pylorus ligation-induced gastric ulcer Sprague-Dawley rat model assessed as stomach peptic activity measuring tyrosine release for 4 hrs at 3.6 mg/kg, po for 3 days (Rvb =5.70 +/-2.40 ug/ml ); format: functional
# Procedure, shortened: (§1)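 Pylorus-ligated rat model as above (3-day oral dosing, 3.6 or 7.2 mg/kg, 5 h ligation). Gastric juice sample (0.1 ml) was incubated with 2.9 ml acid hemoglobin substrate (2.5 g/100 ml, pH 2.2) for 30 min at 37 °C. Reaction was stopped with ice-cold 0.6 M TCA and centrifuged. Liberated amino acids were read by Lowry, expressed as µg tyrosine/ml.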
# Rattus norvegicus [4] = assay: Antiulcerogenic activity in pylorus ligation-induced gastric ulcer Sprague-Dawley rat model assessed as stomach H+/K+-ATPase activity measuring Pi release per hour per mg protein at 3.6 mg/kg, po for 3 days (Rvb =11.44 +/-1.5 umol ); format: functional
# Mus musculus [5] = assay: Antiulcerogenic activity in ethanol-induced gastric ulcer Swiss albino mouse model assessed as inhibition of ulceration at 3.6 mg/kg administered intragastrically for 3 days relative to control; format: functional; conditions: Stomach, po, 72 h, route intragastric
# Procedure, shortened: (§2)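 Mice, n = 6 per group, given 3.6 or 7.2 mg/kg, omeprazole 3.6 mg/kg, or vehicle (0.25% w/v carboxymethyl cellulose) for 3 days. After a 24 h fast, 90% ethanol (10 ml/kg) was given intragastrically. Animals were killed 1 h later. Stomachs were opened along the greater curvature and lesion lengths measured under a microscope.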
# Mus musculus [6] = assay: Antiulcerogenic activity in ethanol-induced gastric ulcer Swiss albino mouse model assessed as lesion length at 3.6 mg/kg administered intragastrically for 3 days; format: functional, Stomach; conditions: route intragastric; procedure, shortened: as §2
# Rattus norvegicus [7] = assay: Antiinflammatory activity against carrageenan-induced paw edema in Sprague-Dawley rat assessed as inhibition of paw volume at 20 mg/kg, po measured 180 mins post challenge by plethysmometer; format: functional; conditions: 3 h
# Rattus norvegicus [8] = assay: Antiinflammatory activity against carrageenan-induced paw edema in Sprague-Dawley rat assessed as paw volume at 20 mg/kg, po measured 120 mins post challenge by plethysmometer (reference value: 1.13 +/- 0.04 ml); format: functional
# Rattus norvegicus [9] = assay: Antiinflammatory activity against carrageenan-induced paw edema in Sprague-Dawley rat assessed as paw volume at 20 mg/kg, po measured 60 mins post challenge by plethysmometer (reference value: 0.90 +/- 0.03 ml); format: functional
# Rattus norvegicus [10] = assay: Antiulcerogenic activity in pylorus ligation-induced gastric ulcer Sprague-Dawley rat model assessed as pH of gastric juice at 7.2 mg/kg, po for 3 days (Rvb =2.60 +/-0.55 ); format: functional
# Rattus norvegicus [11] = assay: Antiulcerogenic activity in pylorus ligation-induced gastric ulcer Sprague-Dawley rat model assessed as volume of gastric juice at 7.2 mg/kg, po for 3 days (Rvb =5.96 +/-0.80 ml ); format: functional
# Rattus norvegicus [12] = assay: Antiulcerogenic activity in pylorus ligation-induced gastric ulcer Sprague-Dawley rat model assessed as stomach peptic activity measuring tyrosine release for 4 hrs at 7.2 mg/kg, po for 3 days (Rvb =5.70 +/-2.40 ug/ml ); format: functional; procedure, shortened: as §1
# Rattus norvegicus [13] = assay: Antiulcerogenic activity in pylorus ligation-induced gastric ulcer Sprague-Dawley rat model assessed as stomach H+/K+-ATPase activity measuring Pi release per hour per mg protein at 7.2 mg/kg, po for 3 days (Rvb =11.44 +/-1.5 umol ); format: functional
# Mus musculus [14] = assay: Antiulcerogenic activity in ethanol-induced gastric ulcer Swiss albino mouse model assessed as inhibition of ulceration at 7.2 mg/kg administered intragastrically for 3 days relative to control; format: functional; conditions: Stomach, po, 72 h, route intragastric; procedure, shortened: as §2
# Mus musculus [15] = assay: Antiulcerogenic activity in ethanol-induced gastric ulcer Swiss albino mouse model assessed as lesion length at 7.2 mg/kg administered intragastrically for 3 days; format: functional, Stomach; conditions: route intragastric; procedure, shortened: as §2
# Rattus norvegicus [16] = assay: Antiinflammatory activity against carrageenan-induced paw edema in Sprague-Dawley rat assessed as inhibition of paw volume at 30 mg/kg, po measured 180 mins post challenge by plethysmometer; format: functional; conditions: 3 h
# Rattus norvegicus [17] = assay: Antiinflammatory activity against carrageenan-induced paw edema in Sprague-Dawley rat assessed as paw volume at 30 mg/kg, po measured 120 mins post challenge by plethysmometer (reference value: 1.13 +/- 0.04 ml); format: functional
# Rattus norvegicus [18] = assay: Antiinflammatory activity against carrageenan-induced paw edema in Sprague-Dawley rat assessed as paw volume at 30 mg/kg, po measured 60 mins post challenge by plethysmometer (reference value: 0.90 +/- 0.03 ml); format: functional
# Rattus norvegicus [19] = assay: Antiinflammatory activity against carrageenan-induced paw edema in Sprague-Dawley rat assessed as inhibition of paw volume at 10 mg/kg, po measured 180 mins post challenge by plethysmometer; format: functional; conditions: 3 h
# Rattus norvegicus [20] = assay: Antiinflammatory activity against carrageenan-induced paw edema in Sprague-Dawley rat assessed as paw volume at 10 mg/kg, po measured 120 mins post challenge by plethysmometer (reference value: 1.13 +/- 0.04 ml); format: functional
# Rattus norvegicus [21] = assay: Antiinflammatory activity against carrageenan-induced paw edema in Sprague-Dawley rat assessed as paw volume at 10 mg/kg, po measured 60 mins post challenge by plethysmometer (reference value: 0.90 +/- 0.03 ml); format: functional
smiles,measurement,setting,value
COc1ccc2[nH]c([S+]([O-])Cc3ncc(C)c(OC)c3C)nc2c1 (stereo not given) [OMEPRAZOLE],pH,Rattus norvegicus [1],4.26
same,Activity,Rattus norvegicus [2],2.64 mL
same,Activity,Rattus norvegicus [3],4.92 µg/mL
same,Activity,Rattus norvegicus [4],7.1 µmol
same,inhibition in vivo at 3.6 mg/kg,Mus musculus [5],68.3%
same,Activity,Mus musculus [6],40 mm
O=C([O-])Cc1ccccc1Nc1c(Cl)cccc1Cl.[Na+] [DICLOFENAC SODIUM],inhibition in vivo at 20 mg/kg,Rattus norvegicus [7],73%
same,Activity,Rattus norvegicus [8],0.35 mL
same,Activity,Rattus norvegicus [9],0.38 mL
COc1c(C)cnc(CNc2ccc3c(c2)nc(C)n3C[C@@H](O)[C@H]2O[C@H](O)[C@@H](O)[C@H]2O)c1C,pH,Rattus norvegicus [10],4.39
same,pH,Rattus norvegicus [1],4.14
same,Activity,Rattus norvegicus [11],2.38 mL
same,Activity,Rattus norvegicus [2],2.48 mL
same,Activity,Rattus norvegicus [12],4.56 µg/mL
same,Activity,Rattus norvegicus [3],4.8 µg/mL
same,Activity,Rattus norvegicus [13],6.62 µmol
same,Activity,Rattus norvegicus [4],7.01 µmol
same,inhibition in vivo at 7.2 mg/kg,Mus musculus [14],76.2%
same,inhibition in vivo at 3.6 mg/kg,Mus musculus [5],62.6%
same,Activity,Mus musculus [15],30 mm
same,Activity,Mus musculus [6],47 mm
same,inhibition in vivo at 30 mg/kg,Rattus norvegicus [16],56%
same,Activity,Rattus norvegicus [17],0.43 mL
same,Activity,Rattus norvegicus [18],0.49 mL
same,inhibition in vivo at 20 mg/kg,Rattus norvegicus [7],50%
same,Activity,Rattus norvegicus [8],0.48 mL
same,Activity,Rattus norvegicus [9],0.5 mL
same,inhibition in vivo at 10 mg/kg,Rattus norvegicus [19],36%
same,Activity,Rattus norvegicus [20],0.64 mL
same,Activity,Rattus norvegicus [21],0.61 mL
COc1c(C)cnc(CNc2ccc3[nH]c(C)nc3c2)c1C,inhibition in vivo at 30 mg/kg,Rattus norvegicus [16],53%
same,Activity,Rattus norvegicus [17],0.62 mL
same,Activity,Rattus norvegicus [18],0.64 mL
same,inhibition in vivo at 20 mg/kg,Rattus norvegicus [7],49%
same,Activity,Rattus norvegicus [8],0.67 mL
same,Activity,Rattus norvegicus [9],0.69 mL
same,inhibition in vivo at 10 mg/kg,Rattus norvegicus [19],10%
same,Activity,Rattus norvegicus [20],0.88 mL
same,Activity,Rattus norvegicus [21],0.7 mL
COc1ccnc(CNc2ccc3c(c2)nc(C)n3C[C@@H](O)[C@H]2O[C@H](O)[C@@H](O)[C@H]2O)c1C,pH,Rattus norvegicus [10],4.31
same,pH,Rattus norvegicus [1],4.1
same,Activity,Rattus norvegicus [11],2.24 mL
same,Activity,Rattus norvegicus [2],2.31 mL
same,Activity,Rattus norvegicus [12],4.34 µg/mL
same,Activity,Rattus norvegicus [3],4.62 µg/mL
same,Activity,Rattus norvegicus [13],6 µmol
same,Activity,Rattus norvegicus [4],6.78 µmol
same,inhibition in vivo at 7.2 mg/kg,Mus musculus [14],66.6%
same,inhibition in vivo at 3.6 mg/kg,Mus musculus [5],57.9%
same,Activity,Mus musculus [15],42 mm
same,Activity,Mus musculus [6],53 mm
same,inhibition in vivo at 30 mg/kg,Rattus norvegicus [16],58%
same,Activity,Rattus norvegicus [17],0.64 mL
same,Activity,Rattus norvegicus [18],0.63 mL
same,inhibition in vivo at 20 mg/kg,Rattus norvegicus [7],53%
same,Activity,Rattus norvegicus [8],0.68 mL
same,Activity,Rattus norvegicus [9],0.68 mL
same,inhibition in vivo at 10 mg/kg,Rattus norvegicus [19],22%
same,Activity,Rattus norvegicus [20],0.88 mL
same,Activity,Rattus norvegicus [21],0.68 mL
COc1ccnc(CNc2ccc3c(c2)nc(C)n3C[C@@H](O)[C@H]2O[C@H](O)[C@@H](O)[C@H]2O)c1OC,pH,Rattus norvegicus [10],4.73
same,pH,Rattus norvegicus [1],4.53
same,Activity,Rattus norvegicus [11],2.39 mL
same,Activity,Rattus norvegicus [2],2.56 mL
same,Activity,Rattus norvegicus [12],4.54 µg/mL
same,Activity,Rattus norvegicus [3],4.79 µg/mL
same,Activity,Rattus norvegicus [13],6.34 µmol
same,Activity,Rattus norvegicus [4],6.88 µmol
same,inhibition in vivo at 7.2 mg/kg,Mus musculus [14],73%
same,inhibition in vivo at 3.6 mg/kg,Mus musculus [5],61%
same,Activity,Mus musculus [15],34 mm
same,Activity,Mus musculus [6],49 mm
same,inhibition in vivo at 30 mg/kg,Rattus norvegicus [16],72%
same,Activity,Rattus norvegicus [17],0.38 mL
same,Activity,Rattus norvegicus [18],0.41 mL
same,inhibition in vivo at 20 mg/kg,Rattus norvegicus [7],62%
same,Activity,Rattus norvegicus [8],0.4 mL
same,Activity,Rattus norvegicus [9],0.44 mL
same,inhibition in vivo at 10 mg/kg,Rattus norvegicus [19],41%
same,Activity,Rattus norvegicus [20],0.52 mL
same,Activity,Rattus norvegicus [21],0.53 mL
Cc1nc2cc(NCc3ccccn3)ccc2[nH]1,inhibition in vivo at 30 mg/kg,Rattus norvegicus [16],45%
same,Activity,Rattus norvegicus [17],1.03 mL
same,Activity,Rattus norvegicus [18],0.87 mL
same,inhibition in vivo at 20 mg/kg,Rattus norvegicus [7],32%
same,Activity,Rattus norvegicus [8],1.08 mL
same,Activity,Rattus norvegicus [9],0.9 mL
same,inhibition in vivo at 10 mg/kg,Rattus norvegicus [19],10%
same,Activity,Rattus norvegicus [20],1.08 mL
same,Activity,Rattus norvegicus [21],0.97 mL
COc1ccnc(CNc2ccc3[nH]c(C)nc3c2)c1C,inhibition in vivo at 30 mg/kg,Rattus norvegicus [16],55%
same,Activity,Rattus norvegicus [17],0.65 mL
same,Activity,Rattus norvegicus [18],0.64 mL
same,inhibition in vivo at 20 mg/kg,Rattus norvegicus [7],52%
same,Activity,Rattus norvegicus [8],0.69 mL
same,Activity,Rattus norvegicus [9],0.69 mL
same,inhibition in vivo at 10 mg/kg,Rattus norvegicus [19],11%
same,Activity,Rattus norvegicus [20],0.9 mL
same,Activity,Rattus norvegicus [21],0.7 mL
Cc1nc2cc(NCc3ccccn3)ccc2n1C[C@@H](O)[C@H]1O[C@H](O)[C@@H](O)[C@H]1O,pH,Rattus norvegicus [10],4.41
same,pH,Rattus norvegicus [1],4.04
same,Activity,Rattus norvegicus [11],2.3 mL
same,Activity,Rattus norvegicus [2],2.4 mL
same,Activity,Rattus norvegicus [12],4.44 µg/mL
same,Activity,Rattus norvegicus [3],4.72 µg/mL
same,Activity,Rattus norvegicus [13],6.02 µmol
same,Activity,Rattus norvegicus [4],6.91 µmol
same,inhibition in vivo at 7.2 mg/kg,Mus musculus [14],54%
same,inhibition in vivo at 3.6 mg/kg,Mus musculus [5],46%
same,Activity,Mus musculus [15],58 mm
same,Activity,Mus musculus [6],68 mm
same,inhibition in vivo at 30 mg/kg,Rattus norvegicus [16],52%
same,Activity,Rattus norvegicus [17],0.64 mL
same,Activity,Rattus norvegicus [18],0.63 mL
same,inhibition in vivo at 20 mg/kg,Rattus norvegicus [7],47%
same,Activity,Rattus norvegicus [8],0.69 mL
same,Activity,Rattus norvegicus [9],0.68 mL
same,inhibition in vivo at 10 mg/kg,Rattus norvegicus [19],8%
same,Activity,Rattus norvegicus [20],0.89 mL
same,Activity,Rattus norvegicus [21],0.69 mL
